Each structure is given as a SMILES string. Calls of active or inactive are those of the source. No cut-off for these calls is given here.

Data set [1] is described as follows: Partition coefficient, log P of the compound. Format: physicochemical. Conditions: octanol/water. The method in brief:
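Partition coefficient measured for the HPLC-purified [18F]-radiolabelled ligands at pH 7.4. Reported as log P.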

The nature of data set [2]: Drug level in mouse brain after 2 mins. Format: ADME, tissue-based. Particulars: read-out: Drug uptake. The method in brief: (§1)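 [18F]-labelled ligands, HPLC-purified to >97% radiochemical purity, given by injection to normal mice. Brain radioactivity measured at 2 min, 2 h and 3 h after injection. Expressed as % injected dose per gram of tissue.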
Data set [3] can be described thus: Drug level in mouse brain after 3 hrs. Format: ADME, tissue-based. Particulars: read-out: Drug uptake. The method in brief:
as §1

Data set [4] concerns the target T1, Amyloid-beta precursor protein (Homo sapiens, UniProt P05067). Briefly: Binding affinity to beta-amyloid in gray matter of AD patent brain. Conditions: tested as the 18F-labelled form. It is filed as tissue-based.
Data set [5] concerns the target T1, Amyloid-beta precursor protein. In words: Displacement of [125I]IMPY from beta-amyloid plaques in AD patient brain. The method in brief:
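Competition binding against the radioligand [125I]IMPY (6-iodo-2-(4'-dimethylamino-)phenylimidazo[1,2-a]pyridine). Tissue: homogenates of postmortem AD brain. Reported as Ki.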
A general note: Loss of bound radioactivity is the signal in a displacement assay; it reports binding, not function.

Data set [6] is described as follows: Drug level in mouse brain after 2 hrs. Format: ADME, tissue-based. Conditions: read-out: Drug uptake. The method in brief:
as §1

T1 sequence (P05067 whole entry): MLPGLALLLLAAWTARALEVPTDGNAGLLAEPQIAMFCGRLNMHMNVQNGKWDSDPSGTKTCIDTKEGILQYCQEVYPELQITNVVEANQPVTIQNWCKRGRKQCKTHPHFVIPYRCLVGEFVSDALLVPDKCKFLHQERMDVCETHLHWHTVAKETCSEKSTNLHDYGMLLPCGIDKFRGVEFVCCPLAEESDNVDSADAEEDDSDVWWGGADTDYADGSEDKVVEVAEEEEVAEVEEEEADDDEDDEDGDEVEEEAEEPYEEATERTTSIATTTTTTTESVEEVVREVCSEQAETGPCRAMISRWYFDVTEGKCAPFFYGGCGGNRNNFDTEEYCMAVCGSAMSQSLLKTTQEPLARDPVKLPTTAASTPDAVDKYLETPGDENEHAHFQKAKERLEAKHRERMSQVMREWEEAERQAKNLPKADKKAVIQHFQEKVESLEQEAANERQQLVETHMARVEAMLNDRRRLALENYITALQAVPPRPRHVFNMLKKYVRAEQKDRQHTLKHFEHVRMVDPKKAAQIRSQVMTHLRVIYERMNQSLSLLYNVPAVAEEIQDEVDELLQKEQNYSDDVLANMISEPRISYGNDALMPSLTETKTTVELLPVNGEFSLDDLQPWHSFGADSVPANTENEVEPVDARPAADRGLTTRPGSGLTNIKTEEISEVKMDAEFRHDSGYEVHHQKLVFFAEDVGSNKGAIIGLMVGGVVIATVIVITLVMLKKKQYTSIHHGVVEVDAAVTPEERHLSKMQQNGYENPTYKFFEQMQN

`[18F]CCOCCOCCOc1ccc(C#Cc2ccc3[nH]ccc3c2)cc1`: the lipophilicity (logP) (usually a log measure of how a compound divides between an organic and an aqueous phase) in data set [1] was determined as 2.56. The tissue uptake at 2 min in data set [2] stood at 2.43 %ID/g. Also, the tissue uptake at 3 h in data set [3] was found to be 2.1 %ID/g.

As to `FCCOCCOCCOc1ccc(C#Cc2ccc3[nH]ccc3c2)cc1`, the result in data set [4] was Active. Besides, the inhibition constant (Ki) (commonly a dissociation constant, usually derived from enzyme kinetics or from competition with a known ligand) in data set [5] is 1.5 nM.

In the case of `[18F]CCOCCOCCOc1ccc(C#Cc2ccc3c(c2)CCN3)cc1`, the logP in data set [1] worked out at 2.95. Further, in data set [2], the tissue uptake at 2 min was found to be 4.5 %ID/g. Also, the tissue uptake at 2 h in data set [6] is 1.71 %ID/g.

As to `FCCOCCOCCOc1ccc(C#Cc2ccc3c(c2)CCN3)cc1`, the outcome in data set [4] was Active. This molecule also showed a Ki in data set [5] of 4 nM.

Values taken from ChEMBL document CHEMBL1140038, “Synthesis and evaluation of indolinyl- and indolylphenylacetylenes as PET imaging agents for beta-amyloid plaques” (Bioorg Med Chem Lett, 2008).
